≈ marks a conversion by molar mass, not a printed value. Calls of active or inactive are those of the source. The calls are words filed in the database; no cut-off is given here.
Legend:
Mus musculus = assay: Antiinflammatory activity in mouse assessed as inhibition of carrageenan-induced increase in paw volume at 200 mg/kg administered 1 hr prior to carrageenan challenge measured after 3 hrs relative to control; type: functional
Method in brief: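 Mice were fasted 2 h and placed in groups of five. Controls received saline i.p. Phenylbutazone was given at 100 mg/kg i.p., curcumin at 200 mg/kg i.p., and derivatives at 200 mg/kg. After 1 h, 0.1 mL of 1% carrageenan in saline was injected subplantar into the right hind paw. Paw volume was followed by plethysmometer for 3 h, and % inhibition was calculated as (Vc − Vt)/Vc × 100.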

Staphylococcus aureus [1] = assay: Antimicrobial activity against Staphylococcus aureus ATCC 11632 assessed as diameter of inhibition zone at 80 uM after 24 hrs by Kirby -Baur disc diffusion method; type: functional; details: ATCC 11632, 24 h, read-out: DIZ
Method in brief: (§1)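 Kirby-Bauer disc diffusion was used. Acetone stocks (160 µM) were serially doubled down to 80, 40 and 20 µM. 4 µL of each went onto 5 mm sterile paper discs, which were dried 30 min at 50 °C. Inoculum was 1.5 × 10⁸ CFU/mL diluted to 3 × 10² CFU/mL, and 50 µL was spread on Mueller-Hinton agar. After 24 h at 37 °C the inhibition-zone diameter was measured. Ciprofloxacin served as positive control.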

Curvularia lunata [2] = assay: Antifungal activity against Curvularia lunata MTCC 581 assessed as zone of inhibition at 80 uM after 48 hrs by disc diffusion method; type: functional; details: MTCC 581, 48 h, read-out: IZ
Method in brief: (§2)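 Spores from 4-day potato dextrose agar cultures, suspended in sterile water at 1.5 × 10⁵ CFU/mL. 0.2 mL was spread on potato dextrose agar. 5 mm filter-paper discs soaked with test compound were laid on the lawn. Incubation was 48 h at 28 °C, then the inhibition zone was measured in mm. Fluconazole was the positive control and acetone the negative control.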

Aspergillus niger [3] = assay: Antifungal activity against Aspergillus niger MTCC 1108 assessed as zone of inhibition at 80 uM after 48 hrs by disc diffusion method; type: functional; details: MTCC 1108, 48 h, read-out: IZ; method in brief: as §2
Escherichia coli [4] = assay: Antimicrobial activity against Escherichia coli ATCC 35218 assessed as diameter of inhibition zone at 80 uM after 24 hrs by Kirby -Baur disc diffusion method; type: functional; details: ATCC 35218, 24 h, read-out: DIZ; method in brief: as §1
HepG2 = assay: Cytotoxicity against human HepG2 cells after 24 hrs by MTT assay; type: functional, cell-based
Method in brief: (§3)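 The MTT assay seeded 5 × 10⁴ cells per well and grew them 24 h in RPMI 1640 with compound at 2.5–200 µM. Medium without cells was the blank and adriamycin the positive control. MTT was added for 4 h at 37 °C, formazan was solubilised, and absorbance was read at 570 nm. IC50 is the concentration that cuts viability 50% against untreated cells.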

Salmonella typhi [5] = assay: Antimicrobial activity against Salmonella typhi ATCC 23564 assessed as diameter of inhibition zone at 40 uM after 24 hrs by Kirby -Baur disc diffusion method; type: functional, Salmonella enterica subsp. enterica serovar Typhi; details: Salmonella enterica, ATCC 23564, 24 h; read-out: DIZ
Trichoderma viride [6] = assay: Antifungal activity against Trichoderma viride MTCC 1107 assessed as zone of inhibition at 40 uM after 48 hrs by disc diffusion method; type: functional; details: MTCC 1107, 48 h, read-out: IZ; method in brief: as §2
Salmonella typhi [7] = assay: Antimicrobial activity against Salmonella typhi ATCC 23564 assessed as diameter of inhibition zone at 80 uM after 24 hrs by Kirby -Baur disc diffusion method; type: functional, Salmonella enterica subsp. enterica serovar Typhi; details: Salmonella enterica, ATCC 23564, 24 h; read-out: DIZ
Bacillus cereus [8] = assay: Antimicrobial activity against Bacillus cereus MTCC 7350 assessed as diameter of inhibition zone at 20 uM after 24 hrs by Kirby -Baur disc diffusion method; type: functional; details: MTCC 7350, 24 h, read-out: DIZ; method in brief: as §1
HeLa = assay: Cytotoxicity against human HeLa cells after 24 hrs by MTT assay; type: functional, cell-based; method in brief: as §3
Aspergillus niger [9] = assay: Antifungal activity against Aspergillus niger MTCC 1108 assessed as zone of inhibition at 40 uM after 48 hrs by disc diffusion method; type: functional; details: MTCC 1108, 48 h, read-out: IZ; method in brief: as §2
Trichoderma viride [10] = assay: Antifungal activity against Trichoderma viride MTCC 1107 after 48 hrs; type: functional; details: MTCC 1107, 48 h
QG-56 = assay: Cytotoxicity against human QG56 cells after 24 hrs by MTT assay; type: functional, cell-based; method in brief: as §3
Curvularia lunata [11] = assay: Antifungal activity against Curvularia lunata MTCC 581 assessed as zone of inhibition at 40 uM after 48 hrs by disc diffusion method; type: functional; details: MTCC 581, 48 h, read-out: IZ; method in brief: as §2
Aspergillus niger [12] = assay: Antifungal activity against Aspergillus niger MTCC 1108 assessed as zone of inhibition at 20 uM after 48 hrs by disc diffusion method; type: functional; details: MTCC 1108, 48 h, read-out: IZ; method in brief: as §2
Pseudomonas aeruginosa [13] = assay: Antimicrobial activity against Pseudomonas aeruginosa ATCC 15499 after 24 hrs by broth micro serial dilution method; type: functional; details: ATCC 15499, 24 h
Method in brief: (§4)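 This was broth microdilution in autoclaved Mueller-Hinton broth. 150 µL of compound per well was serially diluted […], and 50 µL of test organism was added. Plates were incubated 24 h at 37 °C and optical density was read.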

Staphylococcus aureus [14] = assay: Antimicrobial activity against Staphylococcus aureus ATCC 11632 after 24 hrs by broth micro serial dilution method; type: functional; details: ATCC 11632, 24 h; method in brief: as §4
Pseudomonas aeruginosa [15] = assay: Antimicrobial activity against Pseudomonas aeruginosa ATCC 15499 assessed as diameter of inhibition zone at 40 uM after 24 hrs by Kirby -Baur disc diffusion method; type: functional; details: ATCC 15499, 24 h, read-out: DIZ; method in brief: as §1
Escherichia coli [16] = assay: Antimicrobial activity against Escherichia coli ATCC 35218 assessed as diameter of inhibition zone at 40 uM after 24 hrs by Kirby -Baur disc diffusion method; type: functional; details: ATCC 35218, 24 h, read-out: DIZ; method in brief: as §1
Curvularia lunata [17] = assay: Antifungal activity against Curvularia lunata MTCC 581 assessed as zone of inhibition at 20 uM after 48 hrs by disc diffusion method; type: functional; details: MTCC 581, 48 h, read-out: IZ; method in brief: as §2
Pseudomonas aeruginosa [18] = assay: Antimicrobial activity against Pseudomonas aeruginosa ATCC 15499 assessed as diameter of inhibition zone at 20 uM after 24 hrs by Kirby -Baur disc diffusion method; type: functional; method in brief: as §1
Bacillus cereus [19] = assay: Antimicrobial activity against Bacillus cereus MTCC 7350 after 24 hrs by broth micro serial dilution method; type: functional; details: MTCC 7350, 24 h; method in brief: as §4
Curvularia lunata [20] = assay: Antifungal activity against Curvularia lunata MTCC 581 after 48 hrs; type: functional; details: MTCC 581, 48 h
Bacillus cereus [21] = assay: Antimicrobial activity against Bacillus cereus MTCC 7350 assessed as diameter of inhibition zone at 80 uM after 24 hrs by Kirby -Baur disc diffusion method; type: functional; details: MTCC 7350, 24 h, read-out: DIZ; method in brief: as §1
Aspergillus flavus [22] = assay: Antifungal activity against Aspergillus flavus MTCC 1021 assessed as zone of inhibition at 20 uM after 48 hrs by disc diffusion method; type: functional; method in brief: as §2
Escherichia coli [23] = assay: Antimicrobial activity against Escherichia coli ATCC 35218 assessed as diameter of inhibition zone at 20 uM after 24 hrs by Kirby -Baur disc diffusion method; type: functional; details: ATCC 35218, 24 h, read-out: DIZ; method in brief: as §1
Salmonella typhi [24] = assay: Antimicrobial activity against Salmonella typhi ATCC 23564 assessed as diameter of inhibition zone at 20 uM after 24 hrs by Kirby -Baur disc diffusion method; type: functional, Salmonella enterica subsp. enterica serovar Typhi; details: Salmonella enterica, ATCC 23564, 24 h; read-out: DIZ
Trichoderma viride [25] = assay: Antifungal activity against Trichoderma viride MTCC 1107 assessed as zone of inhibition at 20 uM after 48 hrs by disc diffusion method; type: functional; details: MTCC 1107, 48 h, read-out: IZ; method in brief: as §2
Staphylococcus aureus [26] = assay: Antimicrobial activity against Staphylococcus aureus ATCC 11632 assessed as diameter of inhibition zone at 40 uM after 24 hrs by Kirby -Baur disc diffusion method; type: functional; details: ATCC 11632, 24 h, read-out: DIZ; method in brief: as §1
Staphylococcus aureus [27] = assay: Antimicrobial activity against Staphylococcus aureus ATCC 11632 assessed as diameter of inhibition zone at 20 uM after 24 hrs by Kirby -Baur disc diffusion method; type: functional; details: ATCC 11632, 24 h, read-out: DIZ; method in brief: as §1
Aspergillus flavus [28] = assay: Antifungal activity against Aspergillus flavus MTCC 1021 assessed as zone of inhibition at 40 uM after 48 hrs by disc diffusion method; type: functional; details: MTCC 1021, 48 h, read-out: IZ; method in brief: as §2
Escherichia coli [29] = assay: Antimicrobial activity against Escherichia coli ATCC 35218 after 24 hrs by broth micro serial dilution method; type: functional; details: ATCC 35218, 24 h; method in brief: as §4
Aspergillus flavus [30] = assay: Antifungal activity against Aspergillus flavus MTCC 1021 after 48 hrs; type: functional; details: MTCC 1021, 48 h
Aspergillus flavus [31] = assay: Antifungal activity against Aspergillus flavus MTCC 1021 assessed as zone of inhibition at 80 uM after 48 hrs by disc diffusion method; type: functional; details: MTCC 1021, 48 h, read-out: IZ; method in brief: as §2
HCT-116 = assay: Cytotoxicity against human HCT116 cells after 24 hrs by MTT assay; type: functional, cell-based; method in brief: as §3
Aspergillus niger [32] = assay: Antifungal activity against Aspergillus niger MTCC 1108 after 48 hrs; type: functional; details: MTCC 1108, 48 h
Pseudomonas aeruginosa [33] = assay: Antimicrobial activity against Pseudomonas aeruginosa ATCC 15499 assessed as diameter of inhibition zone at 80 uM after 24 hrs by Kirby -Baur disc diffusion method; type: functional; details: ATCC 15499, 24 h, read-out: DIZ; method in brief: as §1
Bacillus cereus [34] = assay: Antimicrobial activity against Bacillus cereus MTCC 7350 assessed as diameter of inhibition zone at 40 uM after 24 hrs by Kirby -Baur disc diffusion method; type: functional; details: MTCC 7350, 24 h, read-out: DIZ; method in brief: as §1
Salmonella typhi [35] = assay: Antimicrobial activity against Salmonella typhi ATCC 23564 after 24 hrs by broth micro serial dilution method; type: functional, Salmonella enterica subsp. enterica serovar Typhi; details: Salmonella enterica, ATCC 23564, 24 h
Trichoderma viride [36] = assay: Antifungal activity against Trichoderma viride MTCC 1107 assessed as zone of inhibition at 80 uM after 48 hrs by disc diffusion method; type: functional; details: MTCC 1107, 48 h, read-out: IZ; method in brief: as §2

Work on `COc1cc(/C=C/C(O)=C/C(/C=C/c2ccc(O)c(OC)c2)=N/c2ccc(S(=O)(=O)Nc3ccccn3)cc2)ccc1O` yielded an inhibition in vivo at 200 mg/kg (Mus musculus) of 37%, a zone of inhibition at 80 µM (Staphylococcus aureus [1]) of 18 mm and a zone of inhibition at 80 µM (Curvularia lunata [2]) of 12 mm. It also gave a zone of inhibition at 80 µM (Aspergillus niger [3]) of 14 mm, a zone of inhibition at 80 µM (Escherichia coli [4]) of 20 mm and an IC50 (HepG2) of 25 µM. The zone of inhibition at 40 µM (Salmonella typhi [5]) was 14 mm, the zone of inhibition at 40 µM (Trichoderma viride [6]) was 13 mm and the zone of inhibition at 80 µM (Salmonella typhi [7]) was 18 mm. For the same molecule, the zone of inhibition at 20 µM (Bacillus cereus [8]) was 11 mm, the IC50 (HeLa) was 50 µM and the zone of inhibition at 40 µM (Aspergillus niger [9]) was 12 mm. For the same molecule, the MIC (Trichoderma viride [10]) was 20 µM (≈ 12 µg/mL), the IC50 (QG-56) was 50 µM and the zone of inhibition at 40 µM (Curvularia lunata [11]) was 9 mm. It also gave a zone of inhibition at 20 µM (Aspergillus niger [12]) of 9 mm, an MIC (Pseudomonas aeruginosa [13]) of 20 µM (≈ 12 µg/mL) and an MIC (Staphylococcus aureus [14]) of 20 µM (≈ 12 µg/mL). The zone of inhibition at 40 µM (Pseudomonas aeruginosa [15]) was 11 mm, the zone of inhibition at 40 µM (Escherichia coli [16]) was 19 mm and the zone of inhibition at 20 µM (Curvularia lunata [17]) was 9 mm. For the same molecule, the “diameter of the inhibition zone (DIZ)” value (Pseudomonas aeruginosa [18]) was “inactive”, the MIC (Bacillus cereus [19]) was 20 µM (≈ 12 µg/mL) and the MIC (Curvularia lunata [20]) was over 80 µM. The zone of inhibition at 80 µM (Bacillus cereus [21]) was 19 mm, the “inhibition zone (IZ)” value (Aspergillus flavus [22]) was “inactive” and the zone of inhibition at 20 µM (Escherichia coli [23]) was 15 mm. It also gave a zone of inhibition at 20 µM (Salmonella typhi [24]) of 11 mm, a zone of inhibition at 20 µM (Trichoderma viride [25]) of 10 mm and a zone of inhibition at 40 µM (Staphylococcus aureus [26]) of 17 mm. The zone of inhibition at 20 µM (Staphylococcus aureus [27]) was 11 mm, the zone of inhibition at 40 µM (Aspergillus flavus [28]) was 9 mm and the MIC (Escherichia coli [29]) was 20 µM (≈ 12 µg/mL). It also gave an MIC (Aspergillus flavus [30]) of over 80 µM, a zone of inhibition at 80 µM (Aspergillus flavus [31]) of 12 mm and an IC50 (HCT-116) of 25 µM. The MIC (Aspergillus niger [32]) was 40 µM (≈ 24 µg/mL), the zone of inhibition at 80 µM (Pseudomonas aeruginosa [33]) was 13 mm and the zone of inhibition at 40 µM (Bacillus cereus [34]) was 16 mm. The MIC (Salmonella typhi [35]) was 20 µM (≈ 12 µg/mL) and the zone of inhibition at 80 µM (Trichoderma viride [36]) was 17 mm.

Reference: ChEMBL document CHEMBL2384906, “Biological activity, design, synthesis and structure activity relationship of some novel derivatives of curcumin containing sulfonamides” (Eur J Med Chem, 2013)
